From the M2OR odorant receptor database

Columns and labels:
Details in all cases: stereoisomer not certain
UniProt L7MU75 = target: T1, UniProt L7MU75
T1 sequence (whole entry): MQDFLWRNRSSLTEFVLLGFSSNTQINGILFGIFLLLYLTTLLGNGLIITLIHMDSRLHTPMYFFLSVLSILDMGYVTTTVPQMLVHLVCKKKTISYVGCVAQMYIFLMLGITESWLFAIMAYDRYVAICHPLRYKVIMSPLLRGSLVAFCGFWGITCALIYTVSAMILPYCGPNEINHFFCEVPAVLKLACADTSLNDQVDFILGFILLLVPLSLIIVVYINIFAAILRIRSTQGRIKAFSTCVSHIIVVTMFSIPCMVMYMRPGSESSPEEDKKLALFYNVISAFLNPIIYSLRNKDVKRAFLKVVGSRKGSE
How it was run: (§1)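 Transient luciferase assays in mammalian cell lines were common, though methods varied by source. The values come from published papers and their supplementary material, with extra details from the original authors when needed. Responsive refers to a measured signal the original authors judged statistically different from baseline, and non-responsive (inactive) to the remainder.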

UniProt L7N210 = target: T2, UniProt L7N210
T2 sequence (whole entry): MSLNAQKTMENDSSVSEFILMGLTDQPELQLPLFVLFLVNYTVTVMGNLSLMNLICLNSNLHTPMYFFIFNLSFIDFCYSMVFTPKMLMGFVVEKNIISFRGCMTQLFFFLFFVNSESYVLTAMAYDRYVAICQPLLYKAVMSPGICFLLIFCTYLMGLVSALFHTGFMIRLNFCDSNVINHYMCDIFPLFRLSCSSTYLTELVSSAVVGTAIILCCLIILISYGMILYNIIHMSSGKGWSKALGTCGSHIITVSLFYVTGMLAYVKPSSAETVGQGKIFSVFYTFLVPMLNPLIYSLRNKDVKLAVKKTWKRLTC
How it was run: as §1

UniProt Q3KPB0 = target: T3, UniProt Q3KPB0
T3 sequence (whole entry): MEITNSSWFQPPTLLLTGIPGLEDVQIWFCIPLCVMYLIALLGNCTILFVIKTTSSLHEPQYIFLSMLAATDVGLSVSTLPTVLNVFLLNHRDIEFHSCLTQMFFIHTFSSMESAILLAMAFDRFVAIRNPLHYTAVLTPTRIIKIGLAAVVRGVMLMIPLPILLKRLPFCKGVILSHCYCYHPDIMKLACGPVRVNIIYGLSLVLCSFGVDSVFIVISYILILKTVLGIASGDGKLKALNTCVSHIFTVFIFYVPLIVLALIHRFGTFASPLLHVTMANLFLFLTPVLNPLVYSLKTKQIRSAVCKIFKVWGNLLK
How it was run: as §1

UniProt Q3U0P3 = target: T4, UniProt Q3U0P3
T4 sequence (whole entry): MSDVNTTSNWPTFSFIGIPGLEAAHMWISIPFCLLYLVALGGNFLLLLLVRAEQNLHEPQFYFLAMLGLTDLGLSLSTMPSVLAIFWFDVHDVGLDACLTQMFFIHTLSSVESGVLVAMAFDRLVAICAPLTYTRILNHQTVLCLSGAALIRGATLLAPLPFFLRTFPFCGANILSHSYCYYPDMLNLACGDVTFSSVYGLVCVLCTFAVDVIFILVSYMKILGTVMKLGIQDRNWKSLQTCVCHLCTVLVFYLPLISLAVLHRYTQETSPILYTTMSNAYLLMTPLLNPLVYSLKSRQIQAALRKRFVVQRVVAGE
How it was run: as §1

UniProt Q7TQU8 = target: T5, UniProt Q7TQU8
T5 sequence (whole entry): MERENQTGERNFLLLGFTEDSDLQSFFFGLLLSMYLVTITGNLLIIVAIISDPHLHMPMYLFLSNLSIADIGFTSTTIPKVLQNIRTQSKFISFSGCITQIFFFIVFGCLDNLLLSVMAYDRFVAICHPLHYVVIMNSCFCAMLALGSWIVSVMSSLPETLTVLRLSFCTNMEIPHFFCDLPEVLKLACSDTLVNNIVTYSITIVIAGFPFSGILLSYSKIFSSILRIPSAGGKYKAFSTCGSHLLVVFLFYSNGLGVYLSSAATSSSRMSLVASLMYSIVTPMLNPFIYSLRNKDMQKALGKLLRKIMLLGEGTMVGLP
How it was run: as §1

UniProt Q7TR79 = target: T6, UniProt Q7TR79
T6 sequence (whole entry): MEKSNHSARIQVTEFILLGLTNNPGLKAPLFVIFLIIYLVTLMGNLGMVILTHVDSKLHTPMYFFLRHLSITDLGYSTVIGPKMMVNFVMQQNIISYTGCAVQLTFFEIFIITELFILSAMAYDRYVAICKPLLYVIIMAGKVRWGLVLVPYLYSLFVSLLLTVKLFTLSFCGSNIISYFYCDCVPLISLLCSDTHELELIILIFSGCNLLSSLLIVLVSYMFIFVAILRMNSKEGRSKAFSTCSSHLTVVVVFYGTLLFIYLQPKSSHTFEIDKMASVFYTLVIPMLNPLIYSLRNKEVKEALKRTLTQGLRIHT
How it was run: as §1

Measured: odorant receptor agonist call

Cc1ccc(C(C)C)cc1
inactive: UniProt L7MU75 | UniProt L7N210 | UniProt Q3KPB0 | UniProt Q3U0P3 | UniProt Q7TQU8 | UniProt Q7TR79

CC(=O)C1(C)CC2=C(CCCC2(C)C)CC1C (stereo not drawn)
inactive: UniProt L7MU75 | UniProt L7N210 | UniProt Q3KPB0 | UniProt Q3U0P3 | UniProt Q7TQU8 | UniProt Q7TR79

Cc1ccc(C(C)C)c(O)c1
inactive: UniProt L7MU75 | UniProt L7N210 | UniProt Q3KPB0 | UniProt Q3U0P3 | UniProt Q7TQU8 | UniProt Q7TR79

CCCCC=O
inactive: UniProt L7MU75 | UniProt L7N210 | UniProt Q3KPB0 | UniProt Q3U0P3 | UniProt Q7TQU8 | UniProt Q7TR79

COc1ccccc1
inactive: UniProt L7MU75 | UniProt L7N210 | UniProt Q3KPB0 | UniProt Q3U0P3 | UniProt Q7TQU8 | UniProt Q7TR79

CCC(C)O (stereo not drawn)
inactive: UniProt L7MU75 | UniProt L7N210 | UniProt Q3KPB0 | UniProt Q3U0P3 | UniProt Q7TQU8 | UniProt Q7TR79

CC1(C)CC(=O)CC(=O)C1
inactive: UniProt L7MU75 | UniProt L7N210 | UniProt Q3KPB0 | UniProt Q3U0P3 | UniProt Q7TQU8 | UniProt Q7TR79

CCC=CCCC=CC=O
inactive: UniProt L7MU75 | UniProt L7N210 | UniProt Q3KPB0 | UniProt Q3U0P3 | UniProt Q7TQU8 | UniProt Q7TR79

CC(CC=O)CCCC(C)(C)O (stereo not drawn)
inactive: UniProt L7MU75 | UniProt L7N210 | UniProt Q3KPB0 | UniProt Q3U0P3 | UniProt Q7TQU8 | UniProt Q7TR79

Cc1ccc(OC(=O)C(C)C)cc1
inactive: UniProt L7MU75 | UniProt L7N210 | UniProt Q3KPB0 | UniProt Q3U0P3 | UniProt Q7TQU8 | UniProt Q7TR79

CC(=O)OCCc1ccccc1
active: UniProt L7N210
inactive: UniProt L7MU75 | UniProt Q3KPB0 | UniProt Q3U0P3 | UniProt Q7TQU8 | UniProt Q7TR79

CCc1ccccc1O
inactive: UniProt L7MU75 | UniProt L7N210 | UniProt Q3KPB0 | UniProt Q3U0P3 | UniProt Q7TQU8 | UniProt Q7TR79

Cc1occc1SSc1ccoc1C
inactive: UniProt L7MU75 | UniProt L7N210 | UniProt Q3KPB0 | UniProt Q3U0P3 | UniProt Q7TR79
active: UniProt Q7TQU8

C=CC(C)=CCC=C(C)CCC=C(C)C
inactive: UniProt L7MU75 | UniProt L7N210 | UniProt Q3KPB0 | UniProt Q3U0P3 | UniProt Q7TQU8 | UniProt Q7TR79

COC(OC)c1ccccc1
inactive: UniProt L7MU75 | UniProt L7N210 | UniProt Q3KPB0 | UniProt Q3U0P3 | UniProt Q7TQU8 | UniProt Q7TR79

CCCCCCC(C=O)=Cc1ccccc1
inactive: UniProt L7MU75 | UniProt L7N210 | UniProt Q3KPB0 | UniProt Q3U0P3 | UniProt Q7TQU8 | UniProt Q7TR79

CCCCCC(C)O (stereo not drawn)
inactive: UniProt L7MU75 | UniProt L7N210 | UniProt Q3KPB0 | UniProt Q3U0P3 | UniProt Q7TQU8 | UniProt Q7TR79

CCCCCCCCOC=O
inactive: UniProt L7MU75 | UniProt L7N210 | UniProt Q3KPB0 | UniProt Q3U0P3 | UniProt Q7TQU8 | UniProt Q7TR79

CC(=O)OCc1ccc2c(c1)OCO2
inactive: UniProt L7MU75 | UniProt Q3KPB0 | UniProt Q3U0P3 | UniProt Q7TQU8 | UniProt Q7TR79
active: UniProt L7N210

CC(C)CCN
inactive: UniProt L7MU75 | UniProt L7N210 | UniProt Q3KPB0 | UniProt Q3U0P3 | UniProt Q7TQU8 | UniProt Q7TR79

CCCCCC=CCCC=O
inactive: UniProt L7MU75 | UniProt L7N210 | UniProt Q3KPB0 | UniProt Q3U0P3 | UniProt Q7TQU8 | UniProt Q7TR79

CC1CC=CCCCCCCCCCC(=O)C1 (stereo not drawn)
inactive: UniProt L7MU75 | UniProt L7N210 | UniProt Q3KPB0 | UniProt Q3U0P3 | UniProt Q7TQU8 | UniProt Q7TR79

C=C(C)C1CCC2(C)OC2C1 (stereo not drawn)
inactive: UniProt L7MU75 | UniProt L7N210 | UniProt Q3KPB0 | UniProt Q3U0P3 | UniProt Q7TQU8 | UniProt Q7TR79

Cc1ccccc1OC(=O)C(C)C
inactive: UniProt L7MU75 | UniProt L7N210 | UniProt Q3KPB0 | UniProt Q3U0P3 | UniProt Q7TQU8 | UniProt Q7TR79

CCc1occc(=O)c1O
inactive: UniProt Q3KPB0 | UniProt Q3U0P3 | UniProt Q7TQU8 | UniProt Q7TR79
active: UniProt L7MU75 | UniProt L7N210

CCCCCOC(=O)CCC
inactive: UniProt L7MU75 | UniProt L7N210 | UniProt Q3KPB0 | UniProt Q3U0P3 | UniProt Q7TQU8 | UniProt Q7TR79

CC=C(C)C=O
inactive: UniProt L7MU75 | UniProt L7N210 | UniProt Q3KPB0 | UniProt Q3U0P3 | UniProt Q7TQU8 | UniProt Q7TR79

OCCc1ccccc1
inactive: UniProt L7MU75 | UniProt L7N210 | UniProt Q3KPB0 | UniProt Q3U0P3 | UniProt Q7TQU8 | UniProt Q7TR79

CCCCCCCOC(=O)C(C)C
inactive: UniProt L7MU75 | UniProt L7N210 | UniProt Q3KPB0 | UniProt Q3U0P3 | UniProt Q7TQU8 | UniProt Q7TR79

C=CC(=O)CCCCC
inactive: UniProt L7MU75 | UniProt L7N210 | UniProt Q3KPB0 | UniProt Q3U0P3 | UniProt Q7TQU8 | UniProt Q7TR79

C=C(C)C1CCC(C)C(O)C1 (stereo not drawn)
inactive: UniProt L7MU75 | UniProt L7N210 | UniProt Q3KPB0 | UniProt Q3U0P3 | UniProt Q7TQU8 | UniProt Q7TR79

CCN(CC)CC
inactive: UniProt L7MU75 | UniProt L7N210 | UniProt Q3KPB0 | UniProt Q3U0P3 | UniProt Q7TQU8 | UniProt Q7TR79

CCOC(=O)CC(C)C
inactive: UniProt L7MU75 | UniProt L7N210 | UniProt Q3KPB0 | UniProt Q3U0P3 | UniProt Q7TQU8 | UniProt Q7TR79
